# Measured values gathered from unrelated publications.
# Protocols differ between the studies behind these lines.
# Medium: plasma
system,setting,AUC(0-t) [ng·h/mL],SMILES
SCID mouse,"oral, 3 mg/kg",588,C=CC(=O)N1CC2CC(n3nc(-c4ccc(C(=O)Nc5ccccn5)cc4)c4c(N)ncnc43)CC2C1 (centres unmarked)
C57BL/6 mouse,"intravenous, 3 mg/kg",4700,COc1ccc(C(O)COc2ccc(-c3csc(-c4ccc(OCC(O)c5ccc(OC)c(OC)c5)cc4)n3)cc2)cc1OC (centres unmarked)
mouse,"intraperitoneal, 32 mg/kg, single dose",6920,CN1CCC[C@H](CN2c3ccccc3Sc3ccccc32)C1.Cl
nude mouse,"oral, 50 mg/kg, single dose",34100,CS(=O)(=O)CCNCc1ccc(-c2ccc3ncnc(Nc4ccc(OCc5cccc(F)c5)c(Cl)c4)c3c2)o1
male CD-1 mouse,"oral, 50 mg/kg",106000,CCc1cc(OC)c2nccc(N3CCc4c(cc(Cn5ccnc5)cc4-c4cn(C)nc4C(F)(F)F)C3=O)c2c1
male BALB/c mouse,"intravenous, 15 mg/kg",260000,CC[C@H](C)[C@@H]1NC(=O)[C@@](C)(NC(=O)[C@H](CCCNC(=N)N)NC(=O)[C@H](CC(C)C)NC(=O)[C@@H](NC(=O)[C@H](CCC(N)=O)NC(=O)[C@H](CC(C)C)NC(C)=O)[C@@H](C)O)CCCC=CCCC[C@@](C)(C(=O)N[C@@H](CC(C)C)C(=O)N[C@@H](Cc2ccc3ccccc3c2)C(N)=O)NC(=O)[C@H](CCCNC(=N)N)NC(=O)[C@H](CCC(N)=O)NC1=O
male CD-1 mouse,"oral, 150 mg/kg",527000,CCc1cc(C(=O)NC)c2nccc(N3CCc4c(cc(Cn5ccnc5)cc4-c4cn(C)nc4C(F)(F)F)C3=O)c2c1
female mouse,"oral, 15 mg/kg, single dose",113000,Cc1nc(-c2cnc(NC(C)C)n(C)c2=O)ccc1Oc1ccnc(-c2cnn(C)c2)c1
